High-throughput results: PubChem, Broad Institute
The list is not random: actives were taken first. Their share in the collection is about 1.3%.
PAX8 reporter – inhibitors of PAX8-driven TPO luciferase reporter, primary screen, RMG-I cells, single concentration | SteadyGlo, 24 h | inhibition, % at 12.6 µM | 360,000 compounds, 1.2% hits;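 active = mean replicate inhibition at least 60% with every replicate also reaching 60%; inconclusive = only one of the two criteria is met; inactive = mean below 60% and not all replicates reaching 60%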;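 also: luciferase light reporting Pax8 driven TPO promoter activity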
FN deposit inh – inhibitors of fibronectin matrix deposition, primary screen, AH1F cells, Alexa488-fibronectin fluorescence, plate reader | AH1F fibroblasts, overnight | inhibition, % at 12.6 µM | 350,000 compounds, 0.086% hits;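 active = mean inhibition across replicates of 30% or more, regardless of how many single replicates reach that level; inconclusive = mean under 30% yet at least half of replicates reach 30%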
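Material: AH1F fibroblast monolayer depositing Alexa488-labelled fibronectin into matrix / Amount: 10000 AH1F cells per well / Signal: fluorescence 485/525 nm / Medium: DMEM, 2% serum / Compound: single dose, pinned / Incubation: 1 h cell adhesion before compound, then overnight fibronectin incubation / Reagent: Alexa488-FN, 24 nM final / Read-out: inhibition of fibronectin deposition signal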
RAD54 inh – inhibitors of human RAD54 branch migration, primary screen, biochemical, fluorescence, single point. RAD54 Holliday junction branch migration, FAM/BHQ fluorescence. inhibition, % at 10.4 µM. AID 602329, 2012. 360,000 compounds, 0.14% hits. DNA repair and recombination protein RAD54-like (Homo sapiens), Q92698;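 active = mean normalized replicate activity at least 40 and at least half of replicates scoring 40 or more; inconclusive = only one of the two criteria met; inactive = mean below 40 and under half of replicates reaching 40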;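 also: inhibitors cause a drop in the FAM fluorescence signal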
RAD52 anneal inh – RAD52 DNA annealing inhibitors, primary screen, biochemical, FRET, single point, set 2; DNA repair protein RAD52 homolog (Homo sapiens), P43351; inhibition, % at 18.7 µM; recombinant RAD52 DNA annealing, FRET fluorescence; 360,000 compounds, 0.46% hits;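 active = every replicate showing at least 50% inhibition; inconclusive = mean inhibition at least 50% but not in every replicate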
Target sequence (P43351 whole entry, looked up): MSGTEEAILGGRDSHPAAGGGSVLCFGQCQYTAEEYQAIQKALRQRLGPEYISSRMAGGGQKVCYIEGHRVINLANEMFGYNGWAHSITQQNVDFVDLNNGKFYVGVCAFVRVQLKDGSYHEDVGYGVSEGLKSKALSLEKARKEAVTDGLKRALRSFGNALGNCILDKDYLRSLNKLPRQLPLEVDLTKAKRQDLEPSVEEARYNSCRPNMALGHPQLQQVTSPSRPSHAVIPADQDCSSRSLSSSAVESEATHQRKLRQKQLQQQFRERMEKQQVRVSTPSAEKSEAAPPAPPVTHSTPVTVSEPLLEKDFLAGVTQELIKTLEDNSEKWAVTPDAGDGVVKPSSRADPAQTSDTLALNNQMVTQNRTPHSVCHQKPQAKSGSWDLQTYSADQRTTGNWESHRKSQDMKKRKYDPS
RAD52 DNA ctr – DNA-binding compounds via dye displacement, dose response, artefact control for RAD52 inhibitor project, biochemical, fluorescence polarization, cherry-pick; 1,000 compounds, 8% hits; AC50, µM; shares compounds with RAD52 anneal inh; Salmon sperm DNA/acridine orange FP displacement;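 active = fitted half-maximal concentration for signal loss at or below twice the highest dose tested, in every separate run, actives reach about 64 µM in these data; inconclusive = runs disagree, or flat partial signal loss, or poor fit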
Hits are given with their value; . = inactive; ? = inconclusive; / = not tested or not shown; ! = not active in a repeat.

SMILES	PAX8 reporter	FN deposit inh	RAD54 inh	RAD52 anneal inh	RAD52 DNA ctr
Cc1c2cnn(-c3ccccc3)c(=O)c2c(C)n1CCCC(=O)NCCN1CCN(C)CC1	.	.	/	58	.
C[C@H](CO)N1C[C@H](C)[C@H](CN(C)C(=O)c2ccccc2)OCCCC[C@H](C)Oc2ccc(NS(=O)(=O)c3cn(C)cn3)cc2C1=O	.	.	.	.	/
COc1cc2ccccc2cc1C(=O)N(CCN(C)C)c1nc2ccc(C)cc2s1	.	.	.	.	/
CN(C)CCCN(C(=O)c1cc2cc([N+](=O)[O-])ccc2s1)c1nc2cc3c(cc2s1)OCCO3	/	.	.	50.6	.
CCCN(CCC)CCCNC(=S)Nc1ccc2nc(N3CCN(CC)CC3)cc(C)c2c1	.	.	/	97.2	.
CC1(C)N=C(N)N=C(N)N1c1cccc(CC(=O)Nc2ccccc2)c1	.	/	.	.	/
CN1Cc2c(N3CCOCC3)nc3sc(C(=O)c4ccccc4)c(N)c3c2CC1(C)C	.	.	/	59.8	.
CCCC(=O)Nc1ccc2c(c1)C(=O)N(C)C[C@@H](OC)[C@@H](C)CN(CC1CCOCC1)[C@@H](C)CO2	/	.	/	/	/
Cc1c(C(=S)NC(=O)C2CC2)c(=O)n(-c2ccccc2)n1C	.	.	/	.	/
COc1cc2ccccc2cc1C(=O)N(CCN(C)C)c1nc2c(C)cccc2s1	.	.	.	55	.
CCN1CCN(Cc2ccc(NC(=O)c3cc(NC(=O)c4cc5cccc(OC)c5o4)cc(OC)c3)cc2C(F)(F)F)CC1	89.7!	.	.	93.6!	.
CN(C)CCCN(C(=O)c1nc2ccccc2s1)c1nc2ccc(F)cc2s1	.	.	.	84	.
O=C1Nc2cc(C(=O)NCCCN3CCCC3)ccc2S/C1=C/c1cccc(Cl)c1	.	.	.	79.4	.
O=C(/C=C/c1cccc([N+](=O)[O-])c1)c1ccc([N+](=O)[O-])o1	.	.	.	.	/
Cc1sc2nc(CN3CCCCC3)nc(Nc3ccc4c(c3)OCCO4)c2c1C	.	.	/	72.1	.
CCCCCCCCCCCCOC(=O)C[N+](C)(C)C	.	.	/	50.0	.
C[C@@H]1CN([C@@H](C)CO)C(=O)c2cc(NS(=O)(=O)c3ccccc3)ccc2O[C@@H](C)CCCCO[C@H]1CN(C)Cc1ccc(C(F)(F)F)cc1	?	.	.	.	/
C=CCOc1cccc(C2/C(=C(/O)c3ccc(C)cc3)C(=O)C(=O)N2CCN2CCOCC2)c1 (centres undefined)	/	/	.	/	/
CCC(NC(=O)NNC(N)=S)(C(F)(F)F)C(F)(F)F	.	.	/	.	/
CCN(CC)CCCNc1nc2ccccc2c2nc(-c3ccncc3)nn12	.	.	109	.	46µM
CN1CCN(c2ccc(Cl)cc2NC(=O)CCN2C(=O)c3ccccc3C2=O)CC1	.	/	/	82.6	.
COCCOC(=O)c1c(C)oc2ccc(NS(=O)(=O)c3ccc(C(=O)O)cc3)cc12	.	.	.	/	/
C#CCOCCOCCOCCNc1nc(N2CCN(C(=O)[C@H]([C@@H](C)CC)n3cc(CCCCN)nn3)CC2)nc(N2CCN(C(=O)[C@H](CCCCN)n3cc(CCCC)nn3)CC2)n1	.	.	.	54	.
CN(C)CCOc1ccc2c(c1)C(=O)C(=Cc1ncc([N+](=O)[O-])n1C)C2	99	.	62	88	.
COc1ccc(-c2cc(NC=O)c3ncc(-c4cccc(C(=O)NCCN(C)C)c4)n3c2)c(OC)c1	.	/	.	56.8	.
CCOCCCNCc1ccc(OC)cc1	/	.	.	/	/
CN(C)CCNc1ncnc2c1sc1nc(-c3ccccc3)c3c(c12)CCCC3	64	.	.	70	.
